APP 5'UTR act – activators of APP 5'UTR luciferase reporter, primary screen, SH-SY5Y cells; SH-SY5Y APP 5'UTR luciferase reporter, luminescence; zero percent = DMSO vehicle wells; activation, % at 2 µM; 190,000 compounds, 1% hits; AID 1276, 2008;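 active = activation above a set limit, based on mean plus 3 SD of controls, cut at about 140% in these data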
STAT3 act-1 – IL-6 driven STAT3 reporter potentiators, primary screen, U3A cells, luciferase, luminescence, MLSCN library; IL-6 STAT3-luciferase reporter; 100% = signal with IL-6 EC80 alone; activation (% of control), % at 5.6 µM; 190,000 compounds, 0.91% hits; AID 871, 2007;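 active = activation above the screen-wide mean of compound activation plus 3 SD, cut at about 130% in these data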
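Material: STAT1-lacking human U3A cells, STAT3 luciferase reporter | Benchmarks: IL-6-only wells as 100% reference | Probe or stimulus: IL-6 (33 ng/mL) | Timing: Compound 1 h, then IL-6 6 h at 37 °C | Detection: Luminescence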
STAT3 inh – IL-6 driven STAT3 reporter inhibitors, primary screen, U3A cells, luciferase, luminescence, MLSCN library; inhibition, % at 5.5 µM; 190,000 compounds, 0.89% hits; IL-6 STAT3-luciferase reporter; host cell line lacks STAT1;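 active = inhibition above the mean inhibition across all screened compounds plus 3 SD, cut at about 44% in these data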
STAT1 act-1 – STAT1 signaling activators, primary screen, cell-based, HTS, luciferase reporter; 200,000 compounds, 2.6% hits; activation (% of control), % at 5.5 µM; NIH 3T3 STAT1-luciferase reporter, IFN-gamma, luminescence; 100% = IFN-gamma alone, no compound;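 active = activation above the screen-wide mean activation plus 3 SD, cut at about 130% in these data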
STAT1 inh – STAT1 signaling inhibitors, primary screen, cell-based, HTS, luciferase reporter; inhibition, % at 5.5 µM; NIH 3T3 STAT1-luciferase reporter, IFN-gamma, luminescence; 200,000 compounds, 0.35% hits;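 active = inhibition above a set limit, the mean inhibition across all tested compounds plus 3 SD, cut at about 34% in these data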
NF-kB neuron act – activators of NF-kB expression in neurons, primary screen, cell-based, HTS; human neuronal cells, NF-kB reporter expression; stronger effect = higher value; fold change at 12.5 µM; 190,000 compounds, 1.6% hits; in the data active = fold change above about 3.3
STAT3 act-2 – STAT3 reporter potentiators, retest of hits, confirmation, U3A cells, luciferase, luminescence; shares compounds with STAT3 act-1; IL-6 potentiation; U3A cells lack STAT1; 100 means same as IL-6 alone; potentiation (% of control), % at 5.7 µM; 1,200 compounds, 64% hits; AID 1267, 2008;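 active = percent activation of the STAT3 luciferase reporter above a set limit taken from the earlier primary screen, cut at about 130% in these data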
NFkB act 2 – NF-kB reporter activators in human cells, counter-screen for STAT3 activator project; 1,200 compounds, 11% hits; NF-kappaB reporter activation; shares compounds with STAT3 act-1; activation (% of control), % at 5.7 µM; in the data active = activation above about 120%;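 note: reporter induced by TNF-alpha stimulation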
STAT1 act-2 – STAT1 reporter activators, IFN-gamma induced, counter-screen for STAT3 activator project, cell-based, NIH 3T3, luciferase luminescence; AID 1318, 2008; 1,200 compounds, 13% hits; shares compounds with STAT3 act-1; NIH 3T3 STAT1-luciferase reporter; activation (% of control), % at 5.7 µM;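 active = activation above the solvent-only control well mean plus 3 SD, set per screening run, cut at about 120% in these data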
A number is an active result; ! = not confirmed by another sample. Only some compounds are listed: those with a hit (about 4.9% of all), similar ones and a draw of the others.

Screening O=C(CCc1ccc(S(=O)(=O)N2CCOCC2)cc1)OCc1nc2ccccc2s1 returned APP 5'UTR act inactive, STAT3 act-1 142, STAT3 inh inactive, STAT1 act-1 inactive, STAT1 inh inactive, NF-kB neuron act inactive, STAT3 act-2 147, NFkB act 2 122 and STAT1 act-2 136.
For CCSc1nc2sc3c(c2c(=O)[nH]1)CCc1ccccc1-3 the results were APP 5'UTR act inactive, STAT3 act-1 143.8, STAT3 inh inactive, STAT1 act-1 inactive, STAT1 inh inactive, NF-kB neuron act inactive, STAT3 act-2 152.3, NFkB act 2 inactive and STAT1 act-2 inactive.
For O=C(O)c1cn(Cc2ccccc2Cl)c2ccc(S(=O)(=O)N3CCOCC3)cc2c1=O the results were APP 5'UTR act inactive, STAT3 act-1 inactive, STAT3 inh inactive, STAT1 act-1 inactive, STAT1 inh inactive and NF-kB neuron act inactive.
For O=C(Nc1ccccc1O)c1ccc(Cl)cc1 the results were APP 5'UTR act inactive, STAT3 act-1 152, STAT3 inh inactive, STAT1 act-1 inactive, STAT1 inh inactive, NF-kB neuron act 5.7, STAT3 act-2 141, NFkB act 2 inactive and STAT1 act-2 inactive.
For CCc1ccc(Nc2ncc3c(n2)CC(c2ccc(OC)cc2)CC3=O)cc1 (stereo not drawn) the results were APP 5'UTR act inactive, STAT3 act-1 inactive, STAT3 inh inactive, STAT1 act-1 inactive, STAT1 inh inactive and NF-kB neuron act inactive.
For O=C(CSc1nc2ncccc2[nH]1)c1cccc([N+](=O)[O-])c1 the results were APP 5'UTR act inactive, STAT3 act-1 inactive, STAT3 inh inactive, STAT1 act-1 inactive, STAT1 inh inactive and NF-kB neuron act inactive.
Screening COc1ccc2[nH]c(=O)c(-c3nnn(-c4ccccc4)n3)cc2c1 returned APP 5'UTR act inactive, STAT1 act-1 inactive, STAT1 inh inactive and NF-kB neuron act inactive.
CC(=O)c1ccc(NC(=O)CSc2nnc(Cn3cnc4ccccc43)o2)cc1 was read as APP 5'UTR act inactive, STAT3 act-1 inactive, STAT3 inh inactive, STAT1 act-1 inactive, STAT1 inh inactive and NF-kB neuron act inactive.
For O=C(Cc1ccccc1)c1nc2ccccc2s1 the results were APP 5'UTR act inactive, STAT3 act-1 142.7, STAT3 inh inactive, STAT1 act-1 inactive, STAT1 inh inactive, NF-kB neuron act inactive, STAT3 act-2 164.3, NFkB act 2 127.8 and STAT1 act-2 127.7.
For CCOC(=O)c1[nH]c2ccccc2c1NC(=S)Nc1cccc(C)c1C the results were APP 5'UTR act inactive, STAT3 act-1 163.7, STAT3 inh inactive, STAT1 act-1 inactive, STAT1 inh inactive, NF-kB neuron act inactive, STAT3 act-2 155.7, NFkB act 2 inactive and STAT1 act-2 inactive.
Screening O=C(COc1cccc(Cl)c1)Nc1ccc2c(c1)CCC2 returned APP 5'UTR act inactive, STAT3 act-1 inactive, STAT3 inh inactive, STAT1 act-1 inactive, STAT1 inh inactive and NF-kB neuron act inactive.
COc1ccc2nc(C)cc(SCC(=O)O)c2c1 was read as APP 5'UTR act inactive, STAT3 act-1 140!, STAT3 inh inactive, STAT1 act-1 inactive, STAT1 inh inactive, NF-kB neuron act inactive, STAT3 act-2 inactive, NFkB act 2 inactive and STAT1 act-2 inactive.
CC(=O)N/C(=C/c1ccc2c(c1)OCO2)C(=O)NCc1ccccc1 was read as APP 5'UTR act inactive, STAT3 act-1 inactive, STAT3 inh inactive, STAT1 act-1 inactive, STAT1 inh inactive and NF-kB neuron act inactive.
Screening N#C/C(=C(\O)Cc1ccccc1)c1nc2ccccc2[nH]1 returned APP 5'UTR act inactive, STAT3 act-1 inactive, STAT3 inh inactive, STAT1 act-1 inactive, STAT1 inh inactive and NF-kB neuron act inactive.
For C[n+]1c2n(c3ccccc31)N=C(c1ccccc1)CS2 the results were APP 5'UTR act inactive, STAT3 act-1 140, STAT3 inh inactive, STAT1 act-1 inactive, STAT1 inh inactive, NF-kB neuron act inactive, STAT3 act-2 149, NFkB act 2 inactive and STAT1 act-2 inactive.
Screening CC1CC(=O)Nc2ccccc2N1S(=O)(=O)c1cccc(Cl)c1 (stereo not drawn) returned APP 5'UTR act inactive, STAT3 act-1 inactive, STAT3 inh inactive, STAT1 act-1 inactive, STAT1 inh inactive and NF-kB neuron act inactive.
`Oc1c(Cl)cc(Cl)cc1/C=C/c1ccc2cccc(O)c2n1` gave APP 5'UTR act inactive, STAT3 act-1 inactive, STAT3 inh inactive, STAT1 act-1 inactive, STAT1 inh inactive and NF-kB neuron act inactive.
`CC(C)Cc1cc(C(=O)Nc2cc(Cl)ccc2Cl)no1` gave APP 5'UTR act inactive, STAT3 act-1 138, STAT3 inh inactive, STAT1 act-1 inactive, STAT1 inh inactive, NF-kB neuron act inactive, STAT3 act-2 137, NFkB act 2 inactive and STAT1 act-2 inactive.
For CCCCCOC(=O)Nc1nnc(CCC)s1 the results were APP 5'UTR act inactive, STAT3 act-1 inactive, STAT3 inh inactive, STAT1 act-1 inactive, STAT1 inh inactive and NF-kB neuron act inactive.
For Cc1ccc(-c2ccccc2[C@@H]2C[C@H]3CN(C)C(=O)[C@]34CCCN24)o1 the results were APP 5'UTR act inactive, STAT3 act-1 inactive, STAT3 inh inactive, STAT1 act-1 inactive, STAT1 inh inactive and NF-kB neuron act inactive.
For COc1ccccc1-n1c(-c2ccccc2)c[nH]c1=S the results were APP 5'UTR act inactive, STAT3 act-1 inactive, STAT3 inh inactive, STAT1 act-1 inactive, STAT1 inh inactive and NF-kB neuron act inactive.
`O=C(Nc1ccccc1O)c1csc2c1CCCC2` gave APP 5'UTR act inactive, STAT3 act-1 151, STAT3 inh inactive, STAT1 act-1 inactive, STAT1 inh inactive, NF-kB neuron act inactive, STAT3 act-2 149, NFkB act 2 inactive and STAT1 act-2 inactive.
`Cc1ccc2cccc(NC(=S)NC(=O)c3c(Br)cnn3C)c2n1` gave APP 5'UTR act inactive, STAT3 act-1 138.6, STAT3 inh inactive, STAT1 act-1 inactive, STAT1 inh inactive, NF-kB neuron act inactive, STAT3 act-2 inactive, NFkB act 2 inactive and STAT1 act-2 inactive.

Source: PubChem BioAssay (several laboratories)
